Source: PubChem BioAssay
A selection follows.
PGC1a Ac signal – compounds raising PGC1a acetylation signal, primary screen, PGC1a modulator project, cell-based, U2OS, AlphaScreen, signal-increasing mode; overnight; activation, % at 15.6 µM; actives 0.21% (n = 350,000); AID 651723, 2012;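 active means every replicate reaching activation of at least 50%, whatever the mean replicate activation; inconclusive means replicates that disagree or another doubt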;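 further: hits raise the AlphaScreen acetylation signal above neutral controls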
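System: flag-PGC1a/GCN5 U2OS cells / Input: 7000 cells/well / Compound: single test concentration per compound / Incubation: overnight compound treatment, 37 °C / Technique: AlphaScreen on lysates with anti-acetyl-lysine antibody, acceptor and donor beads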
Hep G6PC suppr – suppressors of forskolin-stimulated G6PC mRNA, dose response, PGC-1a acetylation activator project, cell-based, hepatocytes, RT-qPCR, cherry-picked samples; shares compounds with PGC1a Ac signal; primary mouse hepatocytes; G6PC suppression (normalized activity, % of positive control; higher = more suppression), % at 26 µM; 240 tested, under 10 active; AID 743463, 2014;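 active means dose curves showing G6PC suppression whose half-maximal dose is at most twice the top valid dose; inconclusive means flat curves with moderate negative activity, or unreliable fits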;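 further: G6PC expression relative to GAPDH housekeeping gene as delta delta Ct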
PCK1 hep suppr – suppression of PCK1 mRNA in primary hepatocytes, dose response, PGC-1a acetylation activator project, cell-based, primary mouse hepatocytes, RT-qPCR, cherry-pick; shares compounds with PGC1a Ac signal; forskolin-stimulated; PCK1 expression decrease, unspecified at 26 µM; 230 tested, under 10 active; AID 743465, 2014;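 active means compounds lowering PCK1 expression whose fitted half-maximal concentration is at most twice the top tested dose; inconclusive means flat fit with moderate opposite-direction effect, or poor fit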;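 further: higher delta delta Ct means lower PCK1 expression so positive values indicate hits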
Hep PGC-1a down – suppression of PGC-1a mRNA in primary hepatocytes, dose response, PGC-1a acetylation activator project, cell-based, primary mouse hepatocytes, RT-qPCR, cherry-pick | shares compounds with PGC1a Ac signal | PGC-1a mRNA qPCR, forskolin; top dose 26 µM | max activity (PGC-1a expression decrease), % | 240 tested, under 10 active;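 active means compound lowering PGC-1a expression with fitted half-maximal concentration at most twice its top tested dose; inconclusive means flat curve with moderate opposite-direction effect, or poor fit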
Calls only; i = inactive; ? = inconclusive; nt = not tested or not shown.

SMILES | PGC1a Ac signal | Hep G6PC suppr | PCK1 hep suppr | Hep PGC-1a down
COc1ccc(-c2csc(N(CCCN(C)C)C(=O)c3cccs3)n2)cc1 | i | nt | nt | nt
COc1ccccc1C#Cc1ccc2c(c1)O[C@@H](CN(C)Cc1cccnc1)[C@H](C)CN([C@H](C)CO)S2(=O)=O | i | nt | nt | nt
Cc1ccccc1Oc1cc(-n2ncc(Cl)c(Cl)c2=O)ncn1 | i | nt | nt | nt
Cc1c(C(=O)NCCSCc2c(F)cccc2Cl)cnn1-c1ccc(Cl)cc1 | ? | i | i | i
Cc1noc(C)c1S(=O)(=O)Nc1cccc2c1O[C@@H](CN(C)Cc1ccncc1)[C@@H](C)CN([C@@H](C)CO)C2=O | i | nt | nt | nt
Cc1noc(C)c1S(=O)(=O)Nc1ccc2c(c1)C(=O)N([C@H](C)CO)C[C@H](C)[C@H](CN(C)C(=O)c1ccncc1)OCCCC[C@@H](C)O2 | i | nt | nt | nt
CCN(CC)Cc1c(O)ccc2c([N+](=O)[O-])c(C)n(-c3ccc(OC)cc3)c12 | i | nt | nt | nt
C[C@@H]1CN([C@@H](C)CO)C(=O)CCCn2cc(nn2)CO[C@H]1CN(C)S(=O)(=O)c1ccccc1 | i | nt | nt | nt
Cc1noc(C)c1S(=O)(=O)Nc1ccc2c(c1)C(=O)N([C@@H](C)CO)C[C@@H](C)[C@@H](CN(C)CC1CCCCC1)OCCCC[C@@H](C)O2 | i | nt | nt | nt
COc1ccc(N(C(=O)c2snc(C(N)=O)c2N)C(C(=O)NC2CCCC2)c2ccco2)c(OC)c1 (stereo not given) | ? | nt | i | i
Cc1ccc2c(CN(Cc3ccccc3)Cc3ccccc3)cc(=O)oc2c1 | ? | nt | i | i
COc1ccc(S(=O)(=O)NNC(=O)c2csc(-n3nc(C)cc3C(F)(F)F)n2)cc1 | i | i | i | i
CCn1nnc(NC(=O)c2ccc(C(C)(C)C)cc2)n1 | i | nt | nt | nt
